Diaphorase act = compounds boosting diaphorase resazurin reduction – biochemical, uHTS, resorufin fluorescence, counter-screen for diaphorase-coupled primary assays, primary screen; AID 1229, 2008; Diaphorase/resazurin coupled assay, 16 min; stronger effect = higher value; 1 = vehicle wells, 0 = NADH-free wells; actives 0.005% (n = 190,000); activation factor at 20 µM;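 active = diaphorase activity raised at least twofold by the compound at 20 µM; inactive = activation factor below 2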
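Material: purified diaphorase enzyme from Clostridium kluyveri; Also added: 0.114 mM NADH and 0.1 mM resazurin, final amounts; Doses: single compound dose of 20 µM, 1% DMSO final; Times: 16 min enzyme reaction, ambient temperature; Detection: resorufin fluorescence, excitation 544 nm, emission 590 nm; Measure: increased resorufin signal from activators or reducing compounds.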
PMI act hi M6P = human PMI activators, high substrate, primary screen, biochemical, fluorescence intensity, near-saturating mannose 6-phosphate; Mannose-6-phosphate isomerase (Homo sapiens), P34949; coupled PMI enzyme assay, resazurin fluorescence, 20 min; stronger effect = higher value; 1 = untreated enzyme, 0 = substrate-free blank; activation factor at 20 µM; actives 0.34% (n = 190,000); AID 1216, 2008;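 active = activation factor of 2 or more at 20 µM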
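Material: human phosphomannose isomerase with PGI, G6PDH, diaphorase coupling enzymes. Quantity: 15 ng/mL PMI. Medium: HEPES pH 7.4 buffer with MgCl2 and Tween-20. Reagent: Near-saturating mannose-6-phosphate, 1.0 mM. Compound: 20 µM single dose. Times: enzyme reaction with compound 20 min at room temperature. Detection: resorufin fluorescence at Ex 544/Em 590 nm.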
PMI act = activators of human PMI, primary screen, biochemical, fluorescence intensity, near-Km mannose 6-phosphate; purified human PMI, coupled resazurin fluorescence, 20 min; stronger effect = higher value; 1 = vehicle control, 0 substrate-free wells; activation factor at 20 µM; actives 0.005% (n = 190,000); AID 1214, 2008;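 active = activation factor of 2 or more at 20 µM, relative to plate controls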
Diaphorase inh = diaphorase inhibitors and chemical oxidizers, primary screen, counter-screen for diaphorase-coupled primary assays, biochemical, uHTS, resorufin fluorescence. diaphorase resazurin-to-resorufin fluorescence, NADH, 16 min; bacterial (C. kluyveri) enzyme, not human. inhibition, % at 20 µM. actives 0.69% (n = 190,000). AID 1217, 2008;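 active = primary screen inhibition at 20 µM above a set limit, cut at about 50% in these data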;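 also: plate controls were DMSO with full reaction for no effect and wells lacking NADH for full effect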
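Assay system – diaphorase enzyme from Clostridium kluyveri · Amount – diaphorase 0.14 U/mL (working solution) · Times – reaction incubation of 16 min at room temperature · Controls – No-NADH positive control and DMSO neutral control · Signal – resorufin fluorescence 544/590 nm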
G6PDH CS = L. mesenteroides G6PDH inhibitors, counter-screen for G6PDH-coupled screening assays, biochemical, Leuconostoc mesenteroides enzyme | Purified L. mesenteroides G6PDH, diaphorase/resazurin coupled fluorescence, 45 min | inhibition, % at 5 µM | actives 0.12% (n = 200,000) | AID 1020, 2008; in the data active = inhibition above about 50%
ROMK mod = ROMK potassium channel modulators, primary screen, cell-based, thallium flux, MLSMR library. Tet-inducible ROMK, thallium flux fluorescence; actives lie on both sides. actives 2% (n = 130,000). B-score at 10 µM. AID 1918, 2009. ATP-sensitive inward rectifier potassium channel 1 (Homo sapiens), P48048;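 active = signal ratio slope over the read window, or its plate-corrected B-score, at least 3 SD from the plate mean, either direction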;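 also: B-score of the F/F0 ratio slope over 7 to 12 s after thallium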
Target sequence (P48048 whole entry, looked up): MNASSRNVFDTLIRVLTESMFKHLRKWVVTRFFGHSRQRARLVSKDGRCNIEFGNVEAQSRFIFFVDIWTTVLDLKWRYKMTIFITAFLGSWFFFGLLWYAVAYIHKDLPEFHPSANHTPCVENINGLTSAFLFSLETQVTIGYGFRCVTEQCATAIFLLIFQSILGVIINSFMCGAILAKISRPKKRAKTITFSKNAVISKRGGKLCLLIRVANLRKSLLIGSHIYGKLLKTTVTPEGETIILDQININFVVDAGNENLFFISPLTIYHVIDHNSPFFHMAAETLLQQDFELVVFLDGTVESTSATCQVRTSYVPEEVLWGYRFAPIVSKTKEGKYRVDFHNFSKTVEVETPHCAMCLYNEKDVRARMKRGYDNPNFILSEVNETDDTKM
ROMK retest = ROMK channel modulator hit retest, confirmation, cell-based, thallium flux, duplicate, resupplied hits. normalized thallium flux (F/F0 slope) at 10 µM. actives 54% (n = 3,000). shares compounds with ROMK mod. fluorescence ratio; stronger effect = lower value. AID 1917, 2009;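 active = Flux at 10 µM at least 3 SD below or above vehicle control mean in one or both replicates; inconclusive = no clear call, values can overlap the other calls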
Numbers without * were called inactive; ? = inconclusive; . = no result given. Compounds with a hit are over-represented: about 2.2% of the library has one in this group of screens.

SMILES	Diaphorase act	PMI act hi M6P	PMI act	Diaphorase inh	G6PDH CS	ROMK mod	ROMK retest
CN(CCn1ccnc1)Cc1cn(-c2ccccc2)nc1-c1ccc2c(c1)OCO2	1.1	0.9	0.9	-8.1	9.6	-4.63*	0.0519*
Cc1cc(C)n(-c2nc(Nc3ccccc3C(F)(F)F)nc(-n3nc(C)cc3C)n2)n1	0.6	0.6	0.7	38.3	20.2	.	?
O=c1nc2n(c3cccc(Cl)c13)CCCCC2	0.9	0.9	1	7.7	5.7	-0.452	.
CCN1/C(=C/c2ccc3cc(C)cc(C)c3[n+]2CC)Sc2cc(C)ccc21	1.4	1.1	0.8	-40.2	-1.6	-5.15*	0.0449*
CN(C)c1ccc(C(=S)Nc2ccccc2)cc1	0.8	1	1	23.7	-0.7	-0.522	.
CC(C)S(=O)(=O)CC(=O)c1ccc(Cl)cc1	1	1	1.1	2.8	3.0	-0.0279	.
COc1ccc(-c2nc(N)c(C#N)c(-c3cccnc3)c2C)cc1	.	.	.	.	.	-0.112	.
CCNC(=O)CC1C(=O)N(C)C(=S)N1NC(=O)c1ccc(Cl)cc1 (centres undefined)	1	0.9	0.9	2.8	1.3	.	0.0762
COc1ccc(N2CCN(C(c3cccc(OC)c3OC)c3nnnn3C3CCCC3)CC2)cc1 (centres undefined)	0.6	0.9	0.7	35.1	-31.9	.	.
C=CCSc1nccc(-c2nn(-c3ccc(C)cc3)ccc2=O)n1	0.8	0.9	1	16.0	1.3	.	.
CC(=O)CCc1c(C)c2cccc(C)c2[nH]c1=O	0.8	0.9	0.9	23.2	5.5	.	.
N#CC1=C(SCC(=O)NC2CC2)NC(=O)C(C#N)C12CCCCC2 (centres undefined)	0.9	1	1	14.7	-1.9	0.542	.
CCOc1ccc(N2CC(C(=O)NC3=NCCS3)CC2=O)cc1 (centres undefined)	0.7	0.9	0.8	35.0	7.0	0.174	.
NC(=O)c1cc(-c2ccccc2)nc(Oc2ccccc2)n1	0.9	0.9	0.9	9.4	-6.6	-3.64*	0.0774
Cn1c(/C(C#N)=C/c2cccc(O)c2)nc2ccccc21	1	0.9	0.9	3.9	13.9	-5.04*	0.0486*
O=C(COc1ccccc1)NNC(=S)NC(=O)c1ccc(Cl)cc1Cl	0.6	1.3	1.1	36.6	-1.6	.	.
CC(C)CCNC(=O)NC(=O)COC(=O)C1=COCCO1	1	1.1	1.1	4.7	3.3	0.457	0.0788
Cc1cc(Cl)n2c(nc3cc(F)c(F)cc32)c1C#N	0.8	0.7	1	15.6	1.2	-7.17*	0.0529*
CCN1CCS/C1=C\C=C\C1=[N+](CC)CCS1	0.9	0.9	0.9	6.1	1.8	.	?
CC1CCCCC1NC(=S)NC(=O)c1sc2ccccc2c1Cl (centres undefined)	1.1	0.8	0.9	-6.8	16.1	-0.0248	.
COc1ccc(/C=N/NC(=O)c2ccccc2F)cc1CN1CCN(c2ccc(F)cc2)CC1	0.9	0.9	0.8	12.3	10.5	-0.629	.
Nc1c(N2CCOCC2)cc(Cl)c2nonc12	0.6	0.3	0.6	42.8	49.3	.	.
COc1ccc2c(Cl)c(C(=O)N/N=C3\CCCC(=O)C3)sc2c1	1.1	1.1	1.2	-8.3	-2.7	-3.1*	0.0742
COc1cc(/C=N/NC(=O)c2ccc(F)cc2)ccc1OC(=O)c1ccco1	1	1.1	1	2.7	-0.9	0.0389	.
O=C(O)c1ccc(N2CCOCC2)c(N2C(=O)C3C4C=CC(C4)C3C2=O)c1 (centres undefined)	0.9	1	1	7.2	13.9	-0.0253	0.0748
SMILES	Diaphorase act	PMI act hi M6P	PMI act	Diaphorase inh	G6PDH CS	ROMK mod	ROMK retest
NC(N)=N/N=C/c1ccccc1	0.9	1	1	9.1	-0.6	0.0296	.
C(#CCN1CCC(Cc2ccccc2)CC1)COCCOCc1ccccc1	1	1	0.8	-3.9	8.2	-2.95*	0.0634*
Cc1nc(NC(=O)c2cccnc2)ccc1Br	1	1	0.9	4.2	-5.9	.	0.0793
CCCCCNC(=O)C1CCC(Cn2c(=S)[nH]c3ccccc3c2=O)CC1 (centres undefined)	1	1.1	1.1	-4.0	2.6	0.83	.
Cc1ccnc(NC(=O)CCC(=O)N(CC(=O)NC2CCCCC2)Cc2cccs2)c1	1	1	1.1	0.0	-0.2	-0.28	0.0767
CC(C)Cn1cc(C(=O)NC2CCN(Cc3ccccc3)CC2)c2c3ccccc3n(C)c2c1=O	1	1	1	-1.9	-0.4	-2.16*	0.0683*
Cc1ccccc1C(=O)NNC(=S)Nc1cccc(C(F)(F)F)c1	1.1	1.2	1.2	-9.7	10.1	.	0.0643*
CC(C)(C)n1nnnc1C(c1cccc(C#N)c1)N1CCCc2ccccc21 (centres undefined)	0.8	0.9	1.1	20.6	6.4	-3.96*	0.0646*
Cc1ccnn1CCC(=O)O	.	.	.	.	.	0.291	.
CN(C)c1cc(O)c(C(=S)Nc2ccccc2)c(N(C)C)c1	0.8	0.5	0.9	21.0	19.6	-3.33*	0.0634*
CCSc1nc2sc3c(c2c2nnc(SCC(=O)NCc4ccco4)n12)CCCC3	.	.	.	.	.	0.825	0.0817
C=CCN1C=CC(=CC=C(C#N)C#N)C=C1	.	.	.	.	.	-7.46*	0.0336*
COc1cccc(N2CCN(c3ncnc4c3cnn4-c3ccc(C)cc3C)CC2)c1	0.7	0.7	0.8	29.3	6.2	.	0.0713
COc1cccc2sc(Nc3nnc(-c4cccs4)o3)nc12	1	1.2	1.3	-0.3	6.2	.	.
COC(=O)C1C(c2ccccc2)C(C(=O)O)C1c1ccccc1 (centres undefined)	0.9	1	1	14.5	7.0	1.98	0.0748
O=C(NC1CCCCCCC1)C1c2ccccc2C(=O)N1Cc1ccco1 (centres undefined)	0.9	0.9	1	14.1	-0.4	.	?

From PubChem
